Experimental data taken from ChEMBL document CHEMBL4261600 (Eur J Med Chem, 2018).
pEC50: −log10 of the molar value. Activity calls are given as the source filed them.

Legend:
[1] = biological target: Transient receptor potential cation channel subfamily M member 6 (Homo sapiens) (UniProt Q9BX84); assay: Binding affinity to wild-type human partial length TRPM6 (Q1723 to I1998 residues) expressed in mammalian expression system assessed as remaining unbound target protein level at 1000 nM by Kinomescan method relative to control
[2] = biological target: Ephrin type-B receptor 2 (Homo sapiens) (UniProt P29323); assay: Binding affinity to wild-type human partial length EPHB2 (I597 to L902 residues) expressed in bacterial expression system assessed as remaining unbound target protein level at 1000 nM by Kinomescan method relative to control
[3] = biological target: Phosphatidylinositol 5-phosphate 4-kinase type-2 gamma (Homo sapiens) (UniProt Q8TBX8); assay: Binding affinity to wild-type human partial length PIP5K2C (M1 to A421 residues) expressed in mammalian expression system assessed as remaining unbound target protein level at 1000 nM by Kinomescan method relative to control
Chain of Phosphatidylinositol 5-phosphate 4-kinase type-2 gamma (Homo sapiens) (Q8TBX8 whole entry, the tested form may be a part): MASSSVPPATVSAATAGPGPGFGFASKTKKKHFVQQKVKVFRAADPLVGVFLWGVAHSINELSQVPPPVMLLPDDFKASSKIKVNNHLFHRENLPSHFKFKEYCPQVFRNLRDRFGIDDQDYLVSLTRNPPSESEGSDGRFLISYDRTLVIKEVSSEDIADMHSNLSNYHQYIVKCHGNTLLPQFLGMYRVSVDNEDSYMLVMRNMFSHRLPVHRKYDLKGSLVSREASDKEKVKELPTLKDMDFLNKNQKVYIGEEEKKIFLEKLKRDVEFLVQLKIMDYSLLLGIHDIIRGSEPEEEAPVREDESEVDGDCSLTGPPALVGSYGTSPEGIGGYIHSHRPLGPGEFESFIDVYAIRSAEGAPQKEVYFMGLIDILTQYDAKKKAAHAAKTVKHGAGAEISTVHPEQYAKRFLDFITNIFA

[4] = Half life in Sprague-Dawley rat at 20 mg/kg, po by LC-MS/MS analysis; type: ADME, organism-based; conditions: in vivo
[5] = biological target: Serine/threonine-protein kinase STK11 (Homo sapiens) (UniProt Q15831); assay: Binding affinity to wild-type human full length LKB1 (M1 to Q433 residues) expressed in bacterial expression system assessed as remaining unbound target protein level at 1000 nM by Kinomescan method relative to control
Chain of Serine/threonine-protein kinase STK11 (Homo sapiens) (Q15831 whole entry, the tested form may be a part): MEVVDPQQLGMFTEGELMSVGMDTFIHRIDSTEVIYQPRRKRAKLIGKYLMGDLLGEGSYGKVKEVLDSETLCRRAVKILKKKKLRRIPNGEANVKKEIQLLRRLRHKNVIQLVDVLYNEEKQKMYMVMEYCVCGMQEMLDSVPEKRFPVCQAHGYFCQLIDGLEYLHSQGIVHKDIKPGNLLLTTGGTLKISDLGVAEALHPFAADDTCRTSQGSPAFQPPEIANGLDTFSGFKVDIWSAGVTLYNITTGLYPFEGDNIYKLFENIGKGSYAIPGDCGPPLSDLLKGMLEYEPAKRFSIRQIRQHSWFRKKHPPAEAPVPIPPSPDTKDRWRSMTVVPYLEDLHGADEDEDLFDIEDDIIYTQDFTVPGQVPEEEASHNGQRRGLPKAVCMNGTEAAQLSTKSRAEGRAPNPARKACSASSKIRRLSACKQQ
Summary of the method: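 Single-point competition binding screen across a panel of 468 kinases and mutants, with the inhibitor at 1 μM. Binding is read out as percent of a DMSO control, and targets below 1 percent control were classed as strong binders.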

[6] = tested on: Mast/stem cell growth factor receptor Kit (Homo sapiens), P10721 [V559D]; assay: Binding affinity to human partial length KIT V559D mutant (Y545 to D952 residues) expressed in bacterial expression system assessed as remaining unbound target protein level at 1000 nM by Kinomescan method relative to control
Summary of the method: (§1)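 KINOMEscan competition-binding profiling across the panel of 468 kinases and mutants, with inhibitor tested at 1 μM. Binding is expressed as percent of control, with DMSO as the reference control.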

[7] = biological target: Serine/threonine-protein kinase MRCK beta (Homo sapiens) (UniProt Q9Y5S2); assay: Binding affinity to wild-type human partial length MRCKB (L56 to S417 residues) expressed in bacterial expression system assessed as remaining unbound target protein level at 1000 nM by Kinomescan method relative to control
[8] = biological target: Phosphatidylinositol 4,5-bisphosphate 3-kinase catalytic subunit delta isoform (Homo sapiens) (UniProt O00329); assay: Binding affinity to wild-type human partial length PIK3CD (R108 to Q1044 residues) expressed in mammalian expression system assessed as remaining unbound target protein level at 1000 nM by Kinomescan method relative to control
Chain of Phosphatidylinositol 4,5-bisphosphate 3-kinase catalytic subunit delta isoform (Homo sapiens) (O00329 whole entry, the tested form may be a part, canonical isoform): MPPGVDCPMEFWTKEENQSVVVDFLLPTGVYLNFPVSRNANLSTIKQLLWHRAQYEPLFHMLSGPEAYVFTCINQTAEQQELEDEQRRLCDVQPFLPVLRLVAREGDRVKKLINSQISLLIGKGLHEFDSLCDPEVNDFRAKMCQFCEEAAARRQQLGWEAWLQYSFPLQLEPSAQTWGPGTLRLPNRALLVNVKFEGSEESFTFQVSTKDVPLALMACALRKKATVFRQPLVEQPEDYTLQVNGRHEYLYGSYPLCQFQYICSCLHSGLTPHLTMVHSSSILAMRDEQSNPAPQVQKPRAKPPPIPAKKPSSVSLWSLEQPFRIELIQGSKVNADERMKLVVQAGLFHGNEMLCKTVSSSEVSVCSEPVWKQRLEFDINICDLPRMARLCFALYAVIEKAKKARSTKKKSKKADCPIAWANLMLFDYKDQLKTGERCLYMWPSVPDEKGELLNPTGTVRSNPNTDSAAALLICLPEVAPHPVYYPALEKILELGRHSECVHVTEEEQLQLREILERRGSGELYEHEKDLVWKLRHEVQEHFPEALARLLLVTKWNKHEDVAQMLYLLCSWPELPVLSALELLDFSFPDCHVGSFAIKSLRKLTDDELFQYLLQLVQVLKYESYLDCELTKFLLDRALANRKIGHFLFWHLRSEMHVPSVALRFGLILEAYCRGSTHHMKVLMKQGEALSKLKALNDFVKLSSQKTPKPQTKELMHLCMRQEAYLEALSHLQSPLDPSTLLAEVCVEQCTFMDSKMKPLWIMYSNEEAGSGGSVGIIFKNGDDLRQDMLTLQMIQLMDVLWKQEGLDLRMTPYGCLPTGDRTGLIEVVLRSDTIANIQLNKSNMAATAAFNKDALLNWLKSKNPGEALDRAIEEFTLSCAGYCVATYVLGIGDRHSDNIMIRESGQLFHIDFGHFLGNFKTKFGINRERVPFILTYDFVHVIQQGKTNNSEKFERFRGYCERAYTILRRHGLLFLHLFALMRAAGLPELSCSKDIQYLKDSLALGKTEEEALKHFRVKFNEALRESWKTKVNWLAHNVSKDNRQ

[9] = biological target: Ephrin type-A receptor 1 (Homo sapiens) (UniProt P21709); assay: Binding affinity to wild-type human partial length EPHA1 (V588 to I913 residues) expressed in bacterial expression system assessed as remaining unbound target protein level at 1000 nM by Kinomescan method relative to control
Chain of Ephrin type-A receptor 1 (Homo sapiens) (P21709 whole entry, the tested form may be a part): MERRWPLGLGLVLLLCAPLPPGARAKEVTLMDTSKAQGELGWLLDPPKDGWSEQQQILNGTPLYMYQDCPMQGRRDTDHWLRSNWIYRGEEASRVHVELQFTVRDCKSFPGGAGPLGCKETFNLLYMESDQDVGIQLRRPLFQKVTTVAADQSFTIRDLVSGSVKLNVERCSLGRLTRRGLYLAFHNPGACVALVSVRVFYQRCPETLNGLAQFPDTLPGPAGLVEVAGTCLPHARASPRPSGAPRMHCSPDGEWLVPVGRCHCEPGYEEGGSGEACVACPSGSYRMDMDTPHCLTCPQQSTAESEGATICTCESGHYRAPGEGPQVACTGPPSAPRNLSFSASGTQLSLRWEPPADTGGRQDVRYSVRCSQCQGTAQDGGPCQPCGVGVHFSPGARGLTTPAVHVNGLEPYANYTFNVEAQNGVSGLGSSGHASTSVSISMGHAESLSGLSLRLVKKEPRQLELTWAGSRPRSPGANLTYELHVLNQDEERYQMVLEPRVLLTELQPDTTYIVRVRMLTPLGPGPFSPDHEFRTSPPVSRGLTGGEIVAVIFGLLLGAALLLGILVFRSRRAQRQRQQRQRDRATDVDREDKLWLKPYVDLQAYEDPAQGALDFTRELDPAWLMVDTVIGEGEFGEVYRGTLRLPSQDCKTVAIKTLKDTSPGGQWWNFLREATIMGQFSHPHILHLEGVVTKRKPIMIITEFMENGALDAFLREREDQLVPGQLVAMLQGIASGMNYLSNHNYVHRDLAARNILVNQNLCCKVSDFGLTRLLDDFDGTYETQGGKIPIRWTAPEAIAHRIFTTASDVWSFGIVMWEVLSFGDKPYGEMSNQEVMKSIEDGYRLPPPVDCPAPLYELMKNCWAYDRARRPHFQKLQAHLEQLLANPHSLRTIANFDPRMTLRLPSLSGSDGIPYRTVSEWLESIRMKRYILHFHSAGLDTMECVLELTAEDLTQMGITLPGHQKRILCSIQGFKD
Summary of the method: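 KINOMEscan binding panel of 468 kinases/mutants. Inhibitor was tested at a single concentration of 1 μM. Binding is reported as percent of control, defined relative to a DMSO control.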

[10] = biological target: Casein kinase I isoform gamma-2 (Homo sapiens) (UniProt P78368); assay: Binding affinity to wild-type human full length CSNK1G2 (M1 to K415 residues) expressed in bacterial expression system assessed as remaining unbound target protein level at 1000 nM by Kinomescan method relative to control
Chain of Casein kinase I isoform gamma-2 (Homo sapiens) (P78368 whole entry, looked up, the tested form may be a part, canonical isoform): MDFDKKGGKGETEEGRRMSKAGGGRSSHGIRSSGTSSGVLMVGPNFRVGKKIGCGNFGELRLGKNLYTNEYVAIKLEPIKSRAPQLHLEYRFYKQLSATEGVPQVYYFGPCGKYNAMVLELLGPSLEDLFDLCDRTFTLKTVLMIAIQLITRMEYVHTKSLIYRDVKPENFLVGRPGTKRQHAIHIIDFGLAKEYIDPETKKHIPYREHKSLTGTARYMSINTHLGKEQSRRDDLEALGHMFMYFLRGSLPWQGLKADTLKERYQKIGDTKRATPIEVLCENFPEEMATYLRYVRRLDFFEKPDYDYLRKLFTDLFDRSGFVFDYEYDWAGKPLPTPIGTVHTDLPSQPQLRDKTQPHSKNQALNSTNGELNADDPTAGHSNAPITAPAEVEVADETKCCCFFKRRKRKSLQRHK
Summary of the method: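 KINOMEscan competitive binding profile at 1 μM inhibitor. Remaining target binding reported as percent of DMSO control.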

[11] = biological target: Calcium/calmodulin-dependent protein kinase type 1G (Homo sapiens) (UniProt Q96NX5); assay: Binding affinity to wild-type human partial length CAMK1G (M1 to A342 residues) expressed in bacterial expression system assessed as remaining unbound target protein level at 1000 nM by Kinomescan method relative to control
Chain of Calcium/calmodulin-dependent protein kinase type 1G (Homo sapiens) (Q96NX5 whole entry, the tested form may be a part): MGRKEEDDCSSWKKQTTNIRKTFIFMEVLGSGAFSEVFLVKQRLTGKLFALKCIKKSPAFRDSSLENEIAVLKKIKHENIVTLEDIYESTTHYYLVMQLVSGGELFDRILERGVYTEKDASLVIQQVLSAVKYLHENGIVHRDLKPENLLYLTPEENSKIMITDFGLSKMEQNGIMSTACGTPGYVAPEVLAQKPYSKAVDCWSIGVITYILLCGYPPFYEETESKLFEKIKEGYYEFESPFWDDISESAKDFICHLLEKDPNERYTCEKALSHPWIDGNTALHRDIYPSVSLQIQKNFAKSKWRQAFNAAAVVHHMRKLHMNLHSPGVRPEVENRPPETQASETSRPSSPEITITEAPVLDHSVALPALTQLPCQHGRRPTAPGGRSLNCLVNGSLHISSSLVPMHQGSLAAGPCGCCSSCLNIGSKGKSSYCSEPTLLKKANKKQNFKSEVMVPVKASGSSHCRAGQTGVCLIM
Summary of the method: (§2)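 KINOMEscan competition binding profile across a panel of 468 kinases and mutants, with the inhibitor tested at a single concentration of 1 μM. Binding is reported as percent of control, meaning signal relative to a DMSO control.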

[12] = biological target: Serine/threonine-protein kinase TNNI3K (Homo sapiens) (UniProt Q59H18); assay: Binding affinity to wild-type human full length TNNI3K (M1 to S835 residues) expressed in bacterial expression system assessed as remaining unbound target protein level at 1000 nM by Kinomescan method relative to control; summary of the method: as §2
[13] = tested on: Mycobacterium tuberculosis; assay: Binding affinity to wild-type Mycobacterium tuberculosis partial length PKNB (M1 to G279 residues) expressed in mammalian expression system assessed as remaining unbound target protein level at 1000 nM by Kinomescan method relative to control
Summary of the method: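 KINOMEscan competition binding panel run at 1 μM inhibitor; binding reported as percent of DMSO control (remaining target bound versus vehicle).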

[14] = biological target: Non-receptor tyrosine-protein kinase TNK1 (Homo sapiens) (UniProt Q13470); assay: Binding affinity to wild-type human full length TNK1 (M1 to P661 residues) expressed in bacterial expression system assessed as remaining unbound target protein level at 1000 nM by Kinomescan method relative to control; summary of the method: as §2
[15] = biological target: Cyclin-dependent kinase 9 (Homo sapiens, UniProt P50750); assay: Inhibition of CDK9 in human MV4-11 cells assessed as decrease in RNA polymerase 2 phosphorylation at Ser 2 residues in CTD domain after 2 hrs by immunoblotting analysis; type: cell-based
Chain of Cyclin-dependent kinase 9 (P50750 whole entry, the tested form may be a part): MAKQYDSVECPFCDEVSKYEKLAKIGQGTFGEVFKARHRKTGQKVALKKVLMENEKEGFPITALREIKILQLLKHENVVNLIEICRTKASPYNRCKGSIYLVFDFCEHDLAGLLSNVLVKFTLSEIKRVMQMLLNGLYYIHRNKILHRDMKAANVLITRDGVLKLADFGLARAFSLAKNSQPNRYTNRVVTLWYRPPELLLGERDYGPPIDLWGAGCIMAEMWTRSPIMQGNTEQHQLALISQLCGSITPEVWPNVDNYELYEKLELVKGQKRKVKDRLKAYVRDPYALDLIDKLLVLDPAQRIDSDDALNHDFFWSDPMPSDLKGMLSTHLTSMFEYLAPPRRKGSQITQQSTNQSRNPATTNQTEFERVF

[16] = AUC (0 to t) in Sprague-Dawley rat at 3 mg/kg, iv by LC-MS/MS analysis; type: ADME, organism-based; conditions: in vivo
Summary of the method: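 Non-compartmental PK. Male SD rats 190-210 g, mice and beagle dogs acclimatized one week, fasted 12 h with water, split into iv and po groups (mice 48, rats 6, dogs 6). iv 3/3/2 mg/kg (mice/rats/dogs); po 10/20/10 mg/kg; vehicle DMSO in 5% glucose water. Blood at 2 or 5 to 720 min; plasma protein-precipitated with methanol, caffeine internal standard, LC-MS/MS.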

[17] = biological target: Serine/threonine-protein kinase B-raf (Homo sapiens) (UniProt P15056); assay: Binding affinity to wild-type human partial length BRAF (S429 to E741 residues) expressed in mammalian expression system assessed as remaining unbound target protein level at 1000 nM by Kinomescan method relative to control
Chain of Serine/threonine-protein kinase B-raf (Homo sapiens) (P15056 whole entry, the tested form may be a part): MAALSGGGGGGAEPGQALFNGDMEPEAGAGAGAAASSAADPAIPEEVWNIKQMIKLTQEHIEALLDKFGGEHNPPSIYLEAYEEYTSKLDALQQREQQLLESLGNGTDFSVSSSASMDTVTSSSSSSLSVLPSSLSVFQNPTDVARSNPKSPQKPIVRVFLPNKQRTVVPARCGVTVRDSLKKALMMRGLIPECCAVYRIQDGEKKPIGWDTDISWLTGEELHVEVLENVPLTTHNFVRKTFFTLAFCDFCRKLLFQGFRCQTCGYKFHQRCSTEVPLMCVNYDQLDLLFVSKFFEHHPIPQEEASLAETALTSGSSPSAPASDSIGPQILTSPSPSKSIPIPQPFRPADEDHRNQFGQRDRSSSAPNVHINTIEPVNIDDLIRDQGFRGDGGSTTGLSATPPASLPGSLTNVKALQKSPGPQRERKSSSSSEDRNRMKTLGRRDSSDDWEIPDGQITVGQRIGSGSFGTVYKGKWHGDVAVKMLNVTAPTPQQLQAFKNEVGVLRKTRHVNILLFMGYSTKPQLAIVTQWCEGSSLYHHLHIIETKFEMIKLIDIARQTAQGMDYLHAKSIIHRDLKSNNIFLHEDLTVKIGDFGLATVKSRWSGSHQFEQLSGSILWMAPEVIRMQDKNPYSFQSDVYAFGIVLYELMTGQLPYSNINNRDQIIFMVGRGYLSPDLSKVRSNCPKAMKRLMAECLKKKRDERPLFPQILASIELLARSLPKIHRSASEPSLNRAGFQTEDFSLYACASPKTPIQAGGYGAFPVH
Summary of the method: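 Profiled in a KINOMEscan binding panel with the inhibitor at a single concentration of 1 μM. Binding to each kinase was read out as percent of control, relative to a DMSO control. Strong binders were defined as those with a percent control value below 1.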

[18] = tested on: Hepatocyte growth factor receptor (Homo sapiens), P08581 [Y1235D]; assay: Binding affinity to human partial length MET Y1235D mutant (D1010 to S1367 residues) expressed in bacterial expression system assessed as remaining unbound target protein level at 1000 nM by Kinomescan method relative to control; summary of the method: as §1
Homo sapiens = organism: Homo sapiens; assay: Induction of apoptosis in human MEC1 cells assessed as decrease in BCL-2 level up to 3 uM after 2 hrs by immunoblotting analysis; type: functional, cell-based

COCCN[C@H]1CC[C@H](Nc2cc(-c3csc(NCC4(C#N)CCOCC4)n3)c(Cl)cn2)CC1
Activity [1]: 89% | Activity [2]: 82% | Activity [3]: 59% | half-life [4]: 3.37 h | Activity [5]: 100% | Activity [6]: 100% | Activity [7]: 100% | Activity [8]: 85% | Activity [9]: 39% | Activity [10]: 73% | Activity [11]: 94% | Activity [12]: 95% | Activity [13]: 84% | Activity [14]: 56% | pEC50 [15]: > 7.00 | inhibition [15]: Dose-dependent effect | AUC(0-t) [16]: 625 ng·h/mL | Activity [17]: 97% | Activity [18]: 96% | Activity (Homo sapiens): inactive
